Assay results as given in ChEMBL document CHEMBL6092172, “Exploration and characterization of the antimalarial activity of cyclopropyl carboxamides that target the mitochondrial protein, cytochrome b” (Eur J Med Chem, 2024).
Calls of active or inactive are those of the source. The rule behind the calls is not given here.

Legend:
Plasmodium falciparum [1] = experiment: Antimalarial activity against asexual Plasmodium falciparum 3D7 incubated for 72 hrs by LDH assay; assay type: functional, organism-based; conditions: 3D7, 72 h
Method in brief: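 P. falciparum 3D7 asexual parasites exposed 72 h at 37 °C (5 % CO2, 5 % O2) to a 10-point 1-in-3 dilution series […], 0.1 % DMSO; 0.1 % DMSO and 100 nM chloroquine as controls. Plates frozen at −80 °C and thawed, then LDH read (lactate/APAD/NBT/diaphorase, Tris pH 7.5) at 650 nm after 30 min.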

Plasmodium falciparum [2] = experiment: Antimalarial activity against asexual synchronized ring stage Plasmodium falciparum 3D7 infected with human RBC assessed as parasite arrest measured after 24 hrs by giemsa staining based microscopy analysis; assay type: functional, organism-based
Method in brief: (§1)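 Giemsa-stained blood smears scored by microscopy for stage progression.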

Plasmodium falciparum [3] = experiment: Antimalarial activity in asexual blood-stage Plasmodium falciparum Dd2-B2 infected in human O+ RBC assessed as minimum inoculum of resistance at 3 times IC90 measured for 60 days by SYBR green/Mito tracker deep red based flow cytometry analysis; assay type: functional, organism-based; conditions: time 60.0 day
Method in brief: (§2)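 Cultures were grown in human O+ RBCs at 3 % hematocrit in AlbuMAX-supplemented RPMI-1640 at 37 °C under 5 % O2/5 % CO2/90 % N2. […] Wells were checked three times weekly by flow cytometry and smear; a well was positive at 0.3 % parasitemia with parasites seen on smear.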

Plasmodium falciparum [4] = experiment: Antiplasmodial activity against Plasmodium falciparum NF54 stage V gametocytes assessed as reduction in xanthurenic acid induced female gametocyte development measured after 48 hrs by fluorescence microscopic analysis; conditions: NF54, 48 h
Plasmodium falciparum [5] = experiment: Effect on oxygen consumption rate in Plasmodium falciparum infected with human RBC at 5 uM in presence of NaN3 by Seahorse XFe24 analyzer; assay type: functional, organism-based
Method in brief: (§3)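 Malate-dependent OCR of P. falciparum measured first as 5 basal timepoints. Compound (5 μM) then injected and OCR followed for 8 timepoints. TMPD (cytochrome c donor) then added for 5 timepoints, followed by NaN3 (complex IV inhibitor) for 5 timepoints. Means and SDs of 3 technical replicates.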

Plasmodium falciparum [6] = experiment: Antimalarial activity against asexual N-cyclopropyl-4-((cyclopropyl(2,4-dichlorobenzyl)amino)methyl)benzamide-resistant Plasmodium falciparum harbouring DHODH genome with 2 fold CNV measured after 72 hrs by LDH assay; assay type: functional, organism-based
Method in brief: (§4)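 They were tested in a 72 h LDH assay: 10-point 3-fold dilutions […] in 0.1 % DMSO, with 100 nM chloroquine as the kill control. Incubation was 37 °C under 5 % CO2/5 % O2, then freeze–thaw, APAD/NBT/diaphorase mix, A650 after 30 min, and a four-parameter fit.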

Plasmodium falciparum [7] = experiment: Antimalarial activity against asexual synchronized ring stage Plasmodium falciparum 3D7 infected with human RBC assessed as parasite arrest at 10 times EC50 treated every 24 hrs for 120 hrs followed by compound washout and subsequent addition of RBCs measured after 28 days by parasite reduction ratio assay; assay type: functional, organism-based
Method in brief: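 Parasite reduction ratio assay on 3D7. […] Compound then washed out and uninfected RBCs and medium added. Regrowth measured by LDH assay after 28 days; means and SDs of 3 replicate experiments.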

Plasmodium falciparum [8] = experiment: Effect on oxygen consumption rate in Plasmodium falciparum infected with human RBC at 5 uM by Seahorse XFe24 analyzer; assay type: functional, organism-based; method in brief: as §3
Plasmodium falciparum [9] = experiment: Effect on oxygen consumption rate in Plasmodium falciparum infected with human RBC at 5 uM in presence of TMPD by Seahorse XFe24 analyzer; assay type: functional, organism-based; method in brief: as §3
Plasmodium falciparum [10] = experiment: Antimalarial activity against asexual synchronized ring stage Plasmodium falciparum 3D7 infected with human RBC assessed as parasite growth inhibition measured after 48 hrs by giemsa staining based microscopy analysis; assay type: functional, organism-based; conditions: 3D7, Erythrocyte; method in brief: as §1
Plasmodium falciparum [11] = experiment: Antimalarial activity against asexual blood stage Plasmodium falciparum Dd2-B2 assessed as parasite recrudescence by measuring minimum inoculum of resistance measured for 60 days by flow cytometry; assay type: functional; conditions: time 60 day; method in brief: as §2
Plasmodium falciparum [12] = experiment: Antimalarial activity against asexual synchronized ring stage Plasmodium falciparum 3D7 infected with human RBC assessed as parasite arrest measured after 12 to 48 hrs by SYBR green staining based flow cytometry analysis; assay type: functional, organism-based; conditions: time 12-48 hrs
Method in brief: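 Parasitemia measured by flow cytometry of SYBR Green-stained infected RBCs; mean of three technical replicates.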

Plasmodium falciparum [13] = experiment: Antimalarial activity against asexual blood stage Plasmodium falciparum Dd2 incubated for 72 hrs by flow cytometry analysis; assay type: functional, organism-based; conditions: Dd2, 72 h
Method in brief: (§5)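 Asexual parasites were exposed to compound for 72 h and growth was read as SYBR green signal by flow cytometry (FACS).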

Plasmodium falciparum [14] = experiment: Antimalarial activity against asexual Plasmodium falciparum 3D7 harbouring cytb with V259L mutant at Qo site incubated for 72 hrs by SYBR green staining based flow cytometry analysis; conditions: 3D7, 72 h
Plasmodium falciparum [15] = experiment: Antimalarial activity against asexual blood stage Plasmodium falciparum Dd2 harbouring Cyt b with I22L mutant incubated for 72 hrs by flow cytometry analysis; assay type: functional, organism-based; conditions: Dd2, 72 h; method in brief: as §5
Plasmodium falciparum [16] = experiment: Antimalarial activity against asexual Plasmodium falciparum SB1-A6 incubated for 72 hrs by SYBR green staining based flow cytometry analysis; assay type: functional, organism-based; conditions: SB1-A6, 72 h; method in brief: as §5
Plasmodium falciparum [17] = experiment: Antimalarial activity against asexual Plasmodium falciparum Dd2 harbouring ScDHODH incubated for 72 hrs by SYBR green staining based flow cytometry analysis; assay type: functional, organism-based; conditions: Dd2, 72 h; method in brief: as §5
Plasmodium falciparum [18] = experiment: Antiplasmodial activity against Plasmodium falciparum NF54 stage V gametocytes assessed as reduction in xanthurenic acid induced male gametocyte development measured after 48 hrs by fluorescence microscopic analysis; conditions: NF54, 48 h
Plasmodium falciparum [19] = experiment: Antimalarial activity against asexual compound resistant Plasmodium falciparum harbouring cyt b F264L mutant at Qo site measured after 72 hrs by LDH assay; assay type: functional, organism-based; method in brief: as §4
HepG2 = experiment: Cytotoxicity against human HepG2 cells assessed as reduction in cell viability measured after 48 hrs by cell-titer glo assay; assay type: functional
Method in brief: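 HepG2 cells grown in DMEM with 10 % FCS; 1000 cells per well seeded onto a 1:2 dilution series from 50 μM (0.5 % DMSO). Incubated 48 h at 37 °C, 5 % CO2. Viability read by CellTiter-Glo and normalised to DMSO and 10 μM bortezomib controls. Value from four-parameter fit; average of ≥2 independent experiments.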

Plasmodium berghei [20] = experiment: Antiplasmodial activity against exo-erythrocytic stage Plasmodium berghei sporozoites expressing GFP-Luc fused genes infected in human HepG2-A16-CD81 cells expressing EGFP assessed as reduction in parasite growth measured after 48 hrs by bioluminescence analysis; assay type: functional, organism-based; conditions: HepG2-A16-CD81, 48 h
Method in brief: (§6)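 HepG2 cells pre-treated with a 10-point dilution series of compound, then infected with luciferase-expressing P. berghei sporozoites. After 48 h, exoerythrocytic form viability read by bioluminescence.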

Plasmodium berghei [21] = experiment: Antiplasmodial activity against liver stage Plasmodium berghei sporozoites infected in human HepG2 assessed as reduction in parasite growth measured after 48 hrs by bioluminescence analysis; assay type: functional, organism-based; conditions: HepG2, 48 h; method in brief: as §6
Plasmodium falciparum [22] = experiment: Antimalarial activity against asexual 4-(((N-cyclopropyl-2,4,6-trimethylphenyl)sulfonamido)methyl)-N-methylbenzamide-resistant Plasmodium falciparum harbouring cyt b […] mutant at Qo site measured after 72 hrs by LDH assay; assay type: functional, organism-based; method in brief: as §4
Plasmodium falciparum [23] = experiment: Antimalarial activity against asexual N-cyclopropyl-4-((cyclopropyl(2,4-dichlorobenzyl)amino)methyl)benzamide-resistant Plasmodium falciparum harbouring DHODH genome with 5 fold CNV measured after 72 hrs by LDH assay; assay type: functional, organism-based; method in brief: as §4
Plasmodium falciparum [24] = experiment: Antimalarial activity against asexual compound resistant Plasmodium falciparum harbouring cyt b […] mutant at Qo site measured after 72 hrs by LDH assay; assay type: functional, organism-based; method in brief: as §4

CN(C(=O)c1ccc(CN(Cc2ccccc2)C2CC2)cc1)C1CC1
EC50 (Plasmodium falciparum [1]): > 10000 nM

O=C(NC1CC1)c1ccc(CN(Cc2ccccc2)Cc2ccccc2)cc1
EC50 (Plasmodium falciparum [1]): 590 nM

O=C(NC1CC1)c1ccc(CN(Cc2ccc(Cl)cc2Cl)C2CC2)cc1
Activity (Plasmodium falciparum [2]): Active
Activity (Plasmodium falciparum [3]): Active
EC50 (Plasmodium falciparum [4]): > 25 µM
Activity (Plasmodium falciparum [5]): Active
EC50 (Plasmodium falciparum [6]): 620 nM
Activity (Plasmodium falciparum [7]): Active; Compound Showed Moderate To Slow Rate Of Kill Than Pyrimethamine And Slightly Quicker Than Atq
Activity (Plasmodium falciparum [8]): Active
Activity (Plasmodium falciparum [9]): inactive
EC50 (Plasmodium falciparum [10]): 2500 nM
Activity (Plasmodium falciparum [11]): 1.9 10^7No_unit
Activity (Plasmodium falciparum [12]): Active
EC50 (Plasmodium falciparum [13]): 118 nM

O=C(NC1CCCC1)c1ccc(CN(Cc2ccc(Cl)cc2Cl)C2CC2)cc1
EC50 (Plasmodium falciparum [1]): 1800 nM

CC(C)CN(Cc1ccc(C(=O)NC2CC2)cc1)C1CC1
EC50 (Plasmodium falciparum [1]): 400 nM

O=C1C(O)=C([C@H]2CC[C@H](c3ccc(Cl)cc3)CC2)C(=O)c2ccccc21 [ATOVAQUONE]
EC50 (Plasmodium falciparum [14]): 13 nM
Activity (Plasmodium falciparum [2]): Active
Activity (Plasmodium falciparum [5]): Active
Activity (Plasmodium falciparum [8]): Active
Activity (Plasmodium falciparum [9]): inactive
EC50 (Plasmodium falciparum [10]): 11700 nM
EC50 (Plasmodium falciparum [15]): 5400 nM
EC50 (Plasmodium falciparum [16]): > 10 µM
Activity (Plasmodium falciparum [12]): Active
EC50 (Plasmodium falciparum [17]): > 10 µM

CNC(=O)c1ccc(CN(C2CC2)S(=O)(=O)c2c(C)cc(C)cc2C)cc1
EC50 (Plasmodium falciparum [14]): 420 nM
Activity (Plasmodium falciparum [2]): Active
EC50 (Plasmodium falciparum [18]): 1100 nM
Activity (Plasmodium falciparum [3]): Active
EC50 (Plasmodium falciparum [4]): > 25 µM
EC50 (Plasmodium falciparum [19]): 2100 nM
Activity (Plasmodium falciparum [5]): Active
CC50 (HepG2): > 40 µM
EC50 (Plasmodium berghei [20]): 70 nM
Activity (Plasmodium falciparum [7]): Active; Compound Showed Moderate To Slow Rate Of Kill Than Pyrimethamine And Slightly Quicker Than Atq
EC50 (Plasmodium berghei [21]): > 50 µM
EC50 (Plasmodium falciparum [1]): 110 nM
Activity (Plasmodium falciparum [8]): Active
Activity (Plasmodium falciparum [9]): inactive
EC50 (Plasmodium falciparum [10]): 1300 nM
EC50 (Plasmodium falciparum [15]): 65 nM
Activity (Plasmodium falciparum [11]): >2 10^7No_unit
EC50 (Plasmodium falciparum [22]): 283 nM
EC50 (Plasmodium falciparum [23]): 500 nM
EC50 (Plasmodium falciparum [24]): 1730 nM
EC50 (Plasmodium falciparum [16]): > 10 µM
Activity (Plasmodium falciparum [12]): Active
EC50 (Plasmodium falciparum [17]): > 10 µM
EC50 (Plasmodium falciparum [13]): 70 nM

CCCN(Cc1ccc(C(=O)NC2CC2)cc1)Cc1c(C)cc(C)cc1C
EC50 (Plasmodium falciparum [4]): > 25 µM

O=C(Nc1ccccc1)c1ccc(CN(Cc2ccc(Cl)cc2Cl)C2CC2)cc1
EC50 (Plasmodium falciparum [1]): 1200 nM

Cc1cc(Nc2ccc(S(F)(F)(F)(F)F)cc2)n2nc(C(C)(F)F)nc2n1 [DSM-265]
Activity (Plasmodium falciparum [8]): inactive
Activity (Plasmodium falciparum [9]): inactive
EC50 (Plasmodium falciparum [15]): 8 nM
EC50 (Plasmodium falciparum [16]): > 10 µM
EC50 (Plasmodium falciparum [17]): > 10 µM

Cc1cccc(CN(Cc2ccc(C(=O)NC3CC3)cc2)C2CC2)c1C
CC50 (HepG2): > 40 µM
EC50 (Plasmodium falciparum [1]): 150 nM
